In PMC3132207 (Journal of medicinal chemistry, 2011):

Experiments:
[1] = biological target: heteromeric rod CNG channels consisting of CNGA1 and CNGB1 subunits (Bos taurus, UniProt Q00194+Q28181); assay type: cell-based; conditions: 20 µM blocker, Vm = +50 mV
[2] = biological target: proteinase K (Parengyodontium album, UniProt P06873); experiment: In vitro hydrolysis by proteinase K; assay type: in vitro ADME, Engyodontium album; conditions: 50 µM compound, 37 °C
[3] = biological target: chymotrypsin (Bos taurus, UniProt P00766); experiment: In vitro hydrolysis by chymotrypsin; assay type: in vitro ADME; conditions: 50 µM compound, 37 °C
Method in brief: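 Hydrolysis was followed by diode-array UV absorbance at the product peak wavelength, starting on compound addition. Runs were in triplicate. Enzyme activity was confirmed separately with 90 µM 4-nitrophenyl acetate in 0.1 M HEPES, pH 6.5, 37 °C, read at 404 nm for 10 min.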

[4] = biological target: butyrylcholinesterase purified from human blood serum (Homo sapiens, UniProt P06276); experiment: In vitro hydrolysis by serum cholinesterase; assay type: in vitro ADME; conditions: even after 24 h incubations
Sequence of butyrylcholinesterase purified from human blood serum (P06276 29-602): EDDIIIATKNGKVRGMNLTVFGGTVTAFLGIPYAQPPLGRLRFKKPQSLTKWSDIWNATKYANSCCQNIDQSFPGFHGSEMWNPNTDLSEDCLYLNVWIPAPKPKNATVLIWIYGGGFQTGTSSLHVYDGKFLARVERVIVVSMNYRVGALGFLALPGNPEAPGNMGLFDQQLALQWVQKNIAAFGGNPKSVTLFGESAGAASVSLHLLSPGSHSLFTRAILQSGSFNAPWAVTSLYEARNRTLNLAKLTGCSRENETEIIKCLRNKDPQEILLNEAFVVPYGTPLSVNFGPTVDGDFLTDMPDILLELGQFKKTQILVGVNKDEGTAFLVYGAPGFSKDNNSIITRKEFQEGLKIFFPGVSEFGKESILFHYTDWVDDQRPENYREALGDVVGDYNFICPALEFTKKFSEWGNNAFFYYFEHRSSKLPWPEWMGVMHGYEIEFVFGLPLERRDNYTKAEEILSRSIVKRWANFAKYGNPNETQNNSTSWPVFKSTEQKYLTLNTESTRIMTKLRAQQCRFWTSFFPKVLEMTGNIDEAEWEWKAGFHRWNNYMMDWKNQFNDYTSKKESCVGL

Sequence of proteinase K (P06873 106-384): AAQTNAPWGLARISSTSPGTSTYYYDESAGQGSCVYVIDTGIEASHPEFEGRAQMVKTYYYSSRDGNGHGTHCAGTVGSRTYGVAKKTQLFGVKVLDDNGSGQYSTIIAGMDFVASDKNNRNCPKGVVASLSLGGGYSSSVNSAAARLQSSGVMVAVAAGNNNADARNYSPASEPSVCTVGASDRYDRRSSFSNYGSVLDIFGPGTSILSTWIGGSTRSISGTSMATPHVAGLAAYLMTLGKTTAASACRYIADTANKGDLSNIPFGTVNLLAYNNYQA
Sequence of heteromeric rod CNG channels consisting of CNGA1 and CNGB1 subunits (Q00194 whole entry): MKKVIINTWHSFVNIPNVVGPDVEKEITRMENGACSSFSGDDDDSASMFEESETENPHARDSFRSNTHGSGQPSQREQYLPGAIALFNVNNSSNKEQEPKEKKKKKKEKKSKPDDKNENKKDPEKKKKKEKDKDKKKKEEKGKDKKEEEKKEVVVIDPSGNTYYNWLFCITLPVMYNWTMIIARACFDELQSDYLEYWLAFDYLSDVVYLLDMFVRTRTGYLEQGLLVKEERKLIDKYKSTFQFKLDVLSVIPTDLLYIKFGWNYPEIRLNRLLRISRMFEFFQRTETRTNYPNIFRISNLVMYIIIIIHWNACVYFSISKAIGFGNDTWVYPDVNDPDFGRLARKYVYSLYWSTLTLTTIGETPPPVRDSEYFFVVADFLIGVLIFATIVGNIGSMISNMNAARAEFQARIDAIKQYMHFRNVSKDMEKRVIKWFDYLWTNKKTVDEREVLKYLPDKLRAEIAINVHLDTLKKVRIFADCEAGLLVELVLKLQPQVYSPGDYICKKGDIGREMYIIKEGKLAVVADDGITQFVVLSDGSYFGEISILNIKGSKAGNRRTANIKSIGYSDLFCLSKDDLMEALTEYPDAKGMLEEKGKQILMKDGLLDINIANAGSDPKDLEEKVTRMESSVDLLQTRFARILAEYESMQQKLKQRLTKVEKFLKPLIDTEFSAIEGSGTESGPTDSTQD
Sequence of heteromeric rod CNG channels consisting of CNGA1 and CNGB1 subunits (Q28181 whole entry): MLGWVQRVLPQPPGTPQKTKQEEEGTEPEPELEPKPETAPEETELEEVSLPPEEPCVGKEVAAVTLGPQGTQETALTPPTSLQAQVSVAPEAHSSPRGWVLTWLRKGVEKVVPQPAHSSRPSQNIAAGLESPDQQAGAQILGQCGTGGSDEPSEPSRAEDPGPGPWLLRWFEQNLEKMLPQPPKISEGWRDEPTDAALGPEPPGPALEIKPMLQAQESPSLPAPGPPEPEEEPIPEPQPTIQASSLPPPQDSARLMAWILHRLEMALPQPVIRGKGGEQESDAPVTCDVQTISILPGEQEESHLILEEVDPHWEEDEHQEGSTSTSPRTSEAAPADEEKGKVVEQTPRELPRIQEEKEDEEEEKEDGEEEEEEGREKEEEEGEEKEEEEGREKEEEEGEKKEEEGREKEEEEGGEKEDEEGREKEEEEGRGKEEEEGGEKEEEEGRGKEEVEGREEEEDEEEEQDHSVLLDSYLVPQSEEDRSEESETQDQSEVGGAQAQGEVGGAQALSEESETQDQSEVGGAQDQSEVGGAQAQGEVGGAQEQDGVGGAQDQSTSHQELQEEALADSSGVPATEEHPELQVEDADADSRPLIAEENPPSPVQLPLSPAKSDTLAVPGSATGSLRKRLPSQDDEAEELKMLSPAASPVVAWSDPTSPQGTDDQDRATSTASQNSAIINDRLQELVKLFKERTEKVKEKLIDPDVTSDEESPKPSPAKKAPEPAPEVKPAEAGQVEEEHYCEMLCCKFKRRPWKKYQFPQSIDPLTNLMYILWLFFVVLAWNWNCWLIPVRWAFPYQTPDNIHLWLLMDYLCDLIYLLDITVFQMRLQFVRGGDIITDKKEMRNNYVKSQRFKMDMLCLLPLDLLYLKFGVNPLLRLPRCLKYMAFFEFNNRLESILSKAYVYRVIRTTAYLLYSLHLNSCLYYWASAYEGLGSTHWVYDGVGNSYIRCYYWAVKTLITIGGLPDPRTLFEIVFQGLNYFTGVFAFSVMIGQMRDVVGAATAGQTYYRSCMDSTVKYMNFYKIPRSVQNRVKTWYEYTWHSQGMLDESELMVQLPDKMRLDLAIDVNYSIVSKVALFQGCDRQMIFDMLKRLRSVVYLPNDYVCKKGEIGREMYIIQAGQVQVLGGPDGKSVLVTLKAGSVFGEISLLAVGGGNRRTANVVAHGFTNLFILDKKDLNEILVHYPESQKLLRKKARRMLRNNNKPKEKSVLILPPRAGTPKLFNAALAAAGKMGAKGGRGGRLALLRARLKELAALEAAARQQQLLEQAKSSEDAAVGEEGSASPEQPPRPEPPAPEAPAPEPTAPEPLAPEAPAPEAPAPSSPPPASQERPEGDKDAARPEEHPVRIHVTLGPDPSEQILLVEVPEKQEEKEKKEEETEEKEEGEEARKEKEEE

| Compound | block of 2 mM cGMP-induced currents [1] [%] | hydrolysis by proteinase K [2] | hydrolysis by chymotrypsin [3] | hydrolysis product detection by butyrylcholinesterase [4] |
| --- | --- | --- | --- | --- |
| COc1ccc([C@H]2Sc3ccccc3N(CCN(C)C)C(=O)[C@H]2OC(C)=O)cc1 (relative stereo) [l-cis-diltiazem] | 74.2 ± 5.8 | – | – | – |
| CCCCCCCCNc1ccc(C(=O)NCCN(C)C)cc1 [Compound 7, 4-(Octylamino)-N-(2-(dimethylamino)ethyl)benzamide] | – | resistant | resistant | – |
| CCCCNc1ccc(C(=S)NCCN(C)C)cc1 [Compound 8, 4-(Butylamino)-N-(2-(dimethylamino)ethyl)benzothioamide] | – | completely resistant | completely resistant | much too stable for our system to detect any hydrolysis product |
| CCCCCCCCNc1ccc(C(=S)NCCN(C)C)cc1 [Compound 9, 4-(Octylamino)-N-(2-(dimethylamino)ethyl)benzothioamide] | – | completely resistant | completely resistant | much too stable for our system to detect any hydrolysis product |
| CCCCNc1ccc(C(=O)NCCN(C)C)cc1 [Compound 6, 4-(Butylamino)-N-(2-(dimethylamino)ethyl)benzamide] | – | resistant | resistant | – |
